Source: PubChem BioAssay
FLuc act counter: firefly luciferase counter-screen for stimulation assays; activation factor at 10 µM; 200,000 tested, under 10 active; AID 1027; ATPlite luciferase biochemical, luminescence, 10 min; 0 = ATP-free wells, 1 = DMSO control; P08659;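 active means luciferase activation factor, scaled between plate controls, of at least 2 with compound at 10 µM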
Target sequence (P08659 whole entry, looked up): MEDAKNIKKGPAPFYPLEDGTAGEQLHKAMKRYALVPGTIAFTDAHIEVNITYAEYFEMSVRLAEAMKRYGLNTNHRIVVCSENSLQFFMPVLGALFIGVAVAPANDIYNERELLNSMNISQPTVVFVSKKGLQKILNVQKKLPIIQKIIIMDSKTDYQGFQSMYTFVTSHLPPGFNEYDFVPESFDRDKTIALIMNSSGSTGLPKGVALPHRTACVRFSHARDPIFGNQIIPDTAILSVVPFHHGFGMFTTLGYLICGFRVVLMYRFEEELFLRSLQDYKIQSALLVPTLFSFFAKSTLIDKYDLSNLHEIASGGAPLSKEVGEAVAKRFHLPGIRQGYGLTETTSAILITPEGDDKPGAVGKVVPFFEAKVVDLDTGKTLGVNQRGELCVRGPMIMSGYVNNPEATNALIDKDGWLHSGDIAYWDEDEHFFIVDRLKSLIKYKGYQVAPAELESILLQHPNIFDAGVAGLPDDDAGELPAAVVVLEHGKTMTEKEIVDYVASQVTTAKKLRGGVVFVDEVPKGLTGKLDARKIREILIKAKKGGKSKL
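System: cell-free luciferase reagent; medium: PBS as buffer for the ATP substrate; doses: test compounds dosed from 2 mM stocks in 100% DMSO; incubation: 10 min, room temperature; measured by: luminescence from luciferase reaction; read-out: luciferase activation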
TRAIL sens C8: sensitizes caspase-8 expressing cells to TRAIL. AID 624354. inhibition (viability loss, TRAIL sensitization), % at 10 µM. NB7+C8 cells + TRAIL, ATPlite viability luminescence. 360,000 compounds, 1% hits;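 active means compounds causing at least 50% loss of cell viability in the single-dose screen, relative to plate controls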
FLuc inh counter: inhibits firefly luciferase, flagging false hits in luciferase inhibition screens; ATPLite firefly luciferase biochemical luminescence, 10 min; AID 1006; inhibition, % at 10 µM; 200,000 compounds, 1.5% hits; P08659;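 active means inhibition above about 50% when tested at 10 µM, limit read from the data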
HSP90 refold inh: HSP90 refolding inhibition in rabbit reticulocyte lysate | luciferase refolding luminescence, 3 h | inhibition, % at 5.6 µM | 290,000 compounds, 0.91% hits | AID 1789;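 active means inhibition above the screen-wide mean plus 3 SD, computed separately per campaign, cut at about 16% in these data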;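 further: 0% = DMSO wells and 100% = 60 µM geldanamycin wells; inhibitors lower the luminescence because luciferase stays unfolded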
PPC-1+TRAIL kill: PPC-1 cancer cell killing with TRAIL present. PPC-1 cells + TRAIL, ATPLite viability luminescence. cell killing (% activity), % at 4 µM or 5 µM. 220,000 compounds, 0.41% hits;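 active means cell killing above 50% in the first pass at 4 µM, then a duplicate retest at 5 µM averaging 50% or more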;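 further: plate controls were cells with TRAIL plus DMSO for no effect and medium-only wells lacking cells for full effect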
HSP90 inh confirm: confirmation of HSP90 inhibitors; shares compounds with HSP90 refold inh; rabbit reticulocyte lysate, luciferase refolding luminescence, 3 h; inhibition, % at 5.9 µM; 2,300 compounds, 64% hits; in the data active means inhibition above about 18%;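 further: 0% = vehicle wells and 100% = reference inhibitor wells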
luciferase ctr: counter-screen for HSP90 inhibitors: inhibitors of firefly luciferase | 2,300 compounds, 48% hits | purified native firefly luciferase, luminescence | inhibition, % at 5.9 µM | shares compounds with HSP90 refold inh | AID 1847;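 active means inhibition above the mean inhibition of all tested sample wells plus 3 SD, cut at about 10% in these data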;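 further: 0% = DMSO with luciferase and 100% = wells lacking luciferase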
An asterisk follows results filed as active; x = no result shown. Only some compounds are listed: those with a hit (about 2% of all), similar ones and a draw of the others.

SMILES	FLuc act counter	TRAIL sens C8	FLuc inh counter	HSP90 refold inh	PPC-1+TRAIL kill	HSP90 inh confirm	luciferase ctr
N#CCc1ccc(NC(=O)/C=C/c2ccc([N+](=O)[O-])o2)cc1	0.9	46	7	60*	20	9	-7
CC(Oc1ccc2c(c1)oc(=O)c1ccccc12)C(=O)NC(Cc1c[nH]c2ccc(O)cc12)C(=O)O (centres undefined)	x	0	x	47*	x	-2	-5
O=C(C(c1ccccc1)C(O)c1ccccc1)N1CCOCC1 (centres undefined)	x	-8	x	x	x	x	x
O=C(NCC1CC1)Nc1cccc(C(F)(F)F)c1	x	-19	x	-3	x	x	x
Cc1sc2nc3c4ccccc4c(NCc4ccco4)nn3c(=O)c2c1C	1	8	3	79*	25	6	-17
C#CCOCCOCCOCCNc1nc(N2CCN(C(=O)[C@H]([C@@H](C)CC)n3cc([C@@H](N)Cc4ccc(O)cc4)nn3)CC2)nc(N2CCN(C(=O)[C@H](Cc3cc4ccccc4[nH]3)n3cc([C@@H](N)C(C)CC)nn3)CC2)n1 (some centres undefined)	1.1	x	-10	19*	8	10	-10
Cc1nnc(N/N=C\c2ccc(-c3ccccc3[N+](=O)[O-])o2)n1N	0.9	12	5	38*	16	-8	-12
O=C(O)/C=C/C(=O)NC1CCC(CC2CCC(NC(=O)/C=C/C(=O)O)CC2)CC1 (centres undefined)	1	-10	-1	-1	10	x	x
COc1ccc(NC(=O)N[C@H]2C=C[C@@H](CC(=O)NC3CCC3)O[C@@H]2CO)cc1	x	0	x	x	x	x	x
Cc1c(/C=N/Nc2ccc(C(=O)O)cc2)c2ccccc2n1C	x	-11	x	42*	15	38*	26*
CCOC(=O)/C(C#N)=C\c1cc(C)n(-c2ccccc2)c1C	0.2	43	76*	50*	38	63*	62*
CC1CCN(c2c([N+](=O)[O-])nn(-c3ccc4c(c3)OCCO4)[n+]2[O-])CC1	1	-6	3	17*	3	14	-5
O=c1oc(Nc2ccc(F)cc2)nc2ccccc12	1	7	4	18*	2	9	-21
COc1cc(S(=O)(=O)Nc2ccccc2)ccc1N=Cc1c(C)[nH]n(-c2ccc(C)cc2)c1=O	1	x	4	-2	38	x	x
Cc1cc(N)ccc1NC(=O)CN1CCOCC1	x	17	x	5	x	x	x
CCOC(=O)C1(Cc2cccc(Cl)c2)CCCN(C(=O)CCSC)C1 (centres undefined)	x	-2	x	4	x	x	x
CC(C)c1ccc2[nH]c3c(c2c1)[C@@H]1CCN2C(=O)CCC[C@H](C3)[C@H]12	x	1	x	-2	x	x	x
O=C(N/N=C/c1cc2ccccc2[nH]1)c1ccccc1Cl	x	-9	x	-3	15	x	x
CC(=O)Nc1ccc(-c2ccnc3c2CC(C(=O)NCC2CCOCC2)O3)cc1 (centres undefined)	x	17	x	x	x	x	x
Fc1cccc(F)c1CSc1nc2ccccc2[nH]1	0.6	14	37	2	23	x	x
Cc1ccc2nc(SCC3CCCCO3)[nH]c2c1 (centres undefined)	x	22	x	30*	20	64*	61*
O=C(Nc1nc2ccccc2[nH]1)c1ccc(Cl)cc1	x	87*	x	46*	x	65*	58*
COP(=O)(OC)c1ccc(NCc2cc(O)ccc2O)cc1	x	15	x	x	x	x	x
COn1c(-c2ccccc2)nc2ccc(Cl)cc21	0.8	0	20	-2	0	x	x
CCOC(=O)N1CCC(NCCNC(=O)c2ccc(F)c(F)c2)CC1	x	-6	x	x	x	x	x
SMILES	FLuc act counter	TRAIL sens C8	FLuc inh counter	HSP90 refold inh	PPC-1+TRAIL kill	HSP90 inh confirm	luciferase ctr
CC(C)NC(=O)N(C)C[C@H]1Oc2ccc(NS(=O)(=O)c3ccc(F)cc3)cc2C(=O)N([C@H](C)CO)C[C@@H]1C	x	-9	x	x	x	x	x
Cc1ccccc1NC1=C/C(=N\S(=O)(=O)c2ccc(C(=O)O)cc2)c2ccccc2C1=O	x	34	x	98*	x	96*	-11
COc1ccc(NC(=O)c2cccnc2)cc1	x	3	x	23*	x	-8	-9
O=C(Nc1ccc2c(c1)OCO2)C(=O)c1c[nH]c2ccccc12	x	49	x	4	x	x	x
O=C(c1ccco1)N1CCN(Cc2cccc3ccccc23)CC1	x	6	x	1	x	x	x
C/C(=N\NC(=O)C(O)c1ccccc1)c1ccc(Cl)s1 (centres undefined)	x	-2	x	0	x	x	x
CCC(C)(C)n1nnnc1C(c1ccccc1)N1CCN(C2CCCC2)CC1 (centres undefined)	1.1	7	-8	-5	24	x	x
COc1ccc(/C=C/C(=O)Nc2ccccc2C(=O)O)cc1OC	0.5	29	54*	72*	24	55*	52*
CC(C)Cn1c(SCC(=O)Nc2cccnc2Cl)nnc1-c1ccco1	x	-13	x	x	x	x	x
CC(c1ccccc1)N1C(=O)c2ccc(C(=O)NCc3cccnc3)cc2C1=O (centres undefined)	x	-22	x	-4	x	x	x
COC(=O)c1cc(=O)n(-c2ccccc2)c(=Nc2ccccc2)s1	1.1	5	-13	2	4	x	x
O=C1c2ccccc2C(c2nnnn2Cc2ccccc2)N1Cc1cccnc1 (centres undefined)	x	-7	x	x	x	x	x
COc1ccccc1C(=O)NC(=S)N1CCc2ccccc21	1	7	-3	-2	6	x	x
C=CCn1c2ccccc2c(=O)c2cc(C#CC3(O)CCCCC3)ccc21	x	81*	x	19*	x	27*	5
Cc1cc(-c2csc(NC(=O)c3cccc(S(=O)(=O)N(C)C)c3)n2)c(C)n1-c1ccccc1	1	-4	0	1	12	x	x
CC1CN(Cc2ccccc2)C(=O)N(c2ccccc2)C1=O (centres undefined)	x	-22	x	x	x	x	x
COc1ccc(/C=N/NC(=S)Nc2ccccc2[N+](=O)[O-])cc1O	0.6	18	39	51*	25	53*	11*
C/C(=N/OCc1ccc(Br)cc1)c1ccccn1	0.5	24	45	-2	6	x	x
O=C(N/N=C/c1cccc([N+](=O)[O-])c1)c1cc(-c2ccc3c4c(cccc24)CC3)n[nH]1	1	-16	-2	1	12	x	x
O=C(O)CSCC(=O)Nc1ccc(C2CCCCC2)cc1	0.8	2	22	52*	22	57*	-14
Cc1ccc(C)c(SCC(=O)N(C)C2CCS(=O)(=O)C2)c1 (centres undefined)	x	6	x	x	x	x	x
O=C(CSc1nc(-c2ccccc2)cc(=O)[nH]1)Nc1ccc(F)c(F)c1	x	15	x	4	x	x	x
CC(C)(C)OC(=O)NCc1ccc(NC(=O)c2nc[nH]c2C(=O)Nc2cc(Br)ccc2F)cc1	x	12	x	x	x	x	x
O=C(Cn1cc(C(F)(F)F)cc(Cl)c1=O)NC1CCS(=O)(=O)C1 (centres undefined)	x	-1	x	x	x	x	x
CC(C)(C)c1ccc(-c2conc2N)cc1	0.4	25	61*	69*	16	-5	-14
O=C(C1CCCN(S(=O)(=O)Cc2ccccc2)C1)N1CCCCC1 (centres undefined)	1	-6	1	25*	18	-4	-10
CCN(CC)CCOC(=O)c1ccc(NC(=O)CCCN2C(=O)S/C(=C/c3ccc(OC)cc3)C2=S)cc1	x	8	x	34*	x	30*	-26
CCOC(=O)c1csc(NC(=O)c2ccc(S(=O)(=O)N(C)C)cc2)n1	1	-10	0	25*	-1	37*	-7
CCOc1ccc(NC(=O)N2CCC(c3nc4ccccc4[nH]3)CC2)cc1	1.1	0	-5	25*	14	-13	-16
